≈ marks a conversion by molar mass, not a printed value. Calls of active or inactive are those of the source. The rule behind the calls is not given here.
How the values were obtained:
[1] = tested on: Vesicular stomatitis virus; assay: Antiviral activity against Vesicular stomatitis virus infected in human HeLa cells assessed as inhibition of virus-induced cytopathicity after 3 days; assay type: functional, organism-based; details: 72 h
[2] = tested on: Respiratory syncytial virus; assay: Antiviral activity against RSV infected in human HeLa cells assessed as inhibition of virus-induced cytopathicity after 3 days; assay type: functional, organism-based; details: 72 h
In short: (§1)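 Confluent cell monolayers infected with 100 CCID50 virus; after 2 h adsorption at 37 °C, virus removed and serial compound dilutions added (DMSO stocks 10 mg/ml). Incubated 37 °C for 3 days until complete CPE in untreated virus control. EC50 = concentration protecting 50% of infected cells from viral cytopathogenicity; ">" marks highest concentration tested.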

Sindbis virus = assay: Antiviral activity against Sindbis virus infected in african green monkey Vero cells assessed as inhibition of virus-induced cytopathicity after 3 days postinfection; assay type: functional, organism-based; details: 72 h; in short: as §1
[3] = tested on: Mammalian orthoreovirus 1; assay: Antiviral activity against Reovirus 1 infected in african green monkey Vero cells assessed as inhibition of virus-induced cytopathicity after 3 days; assay type: functional, organism-based; details: Mammalian orthoreovirus 1, Vero, 72 h; in short: as §1
[4] = Selectivity index, ratio of MCC for human HeLa cells to EC50 for Coxsackievirus B4; assay type: toxicity, cell-based; details: read-out: Selectivity Index
In short: (§2)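 The ratio was MCC/EC50. MCC was the minimum concentration causing microscopically visible change in normal morphology of uninfected HEL, HeLa or Vero cells, scored in parallel with the antiviral test. EC50 came from the CPE assay: 100 CCID50 infection, 2 h adsorption at 37 °C, serial compound dilutions, and 3 days at 37 °C. It was the concentration protecting 50% of cells from virus-induced CPE.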

[5] = tested on: Vesicular stomatitis virus; assay: Antiviral activity against Vesicular stomatitis virus infected in human HEL cells assessed as inhibition of virus-induced cytopathicity after 3 days; assay type: functional, organism-based; details: 72 h
[6] = Cytotoxicity against african green monkey Vero cells assessed as minimum cytotoxic concentration required to cause microscopically detectable alteration in normal cell morphology; assay type: cell-based; details: chlorocebus sabaeus
In short: (§3)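 Run in parallel with antiviral assays on uninfected cell cultures; test compounds from 10 mg/ml DMSO stocks in serial dilution. Value is minimum cytotoxic concentration (MCC) producing microscopically detectable alteration of normal cell morphology.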

[7] = Cytotoxicity against HEL cells assessed as minimum cytotoxic concentration required to cause microscopically detectable alteration in normal cell morphology; assay type: cell-based; details: human; in short: as §3
[8] = Cytotoxicity against human HeLa cells assessed as minimum cytotoxic concentration required to cause microscopically detectable alteration in normal cell morphology; assay type: cell-based; in short: as §3
Human alphaherpesvirus 1 [9] = assay: Antiviral activity against thymidine kinase-deficient ACV-resistant HSV1 KOS infected in human HEL cells assessed as inhibition of virus-induced cytopathicity after 3 days; assay type: functional, organism-based; details: Human alphaherpesvirus 1, KOS, 72 h
Human respirovirus 3 = assay: Antiviral activity against Parainfluenza virus type 3 infected in african green monkey Vero cells assessed as inhibition of virus-induced cytopathicity after 3 days; assay type: functional, organism-based; details: Human respirovirus 3, Vero, 72 h; in short: as §1
Coxsackievirus B4 [10] = assay: Antiviral activity against Coxsackievirus B4 infected in african green monkey Vero cells assessed as inhibition of virus-induced cytopathicity after 3 days; assay type: functional, organism-based; details: Enterovirus B, 72 h; in short: as §1
Coxsackievirus B4 [11] = assay: Antiviral activity against Coxsackievirus B4 infected in human HeLa cells assessed as inhibition of virus-induced cytopathicity after 3 days; assay type: functional, organism-based; details: Enterovirus B, 72 h
In short: (§4)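 Confluent cell monolayers infected with 100 CCID50 virus; after 2 h adsorption at 37 °C, virus removed and serial compound dilutions added (DMSO stocks 10 mg/ml). Incubated 37 °C for 3 days until complete CPE in untreated virus control.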

Vaccinia virus [12] = assay: Antiviral activity against Vaccinia virus infected in human HEL cells assessed as inhibition of virus-induced cytopathicity after 3 days; assay type: functional, organism-based; details: Orthopoxvirus vaccinia, 72 h
Human alphaherpesvirus 1 [13] = assay: Antiviral activity against HSV1 KOS infected in human HEL cells assessed as inhibition of virus-induced cytopathicity after 3 days; assay type: functional, organism-based; details: Human alphaherpesvirus 1, KOS, 72 h
Human alphaherpesvirus 2 = assay: Antiviral activity against HSV2 G infected in human HEL cells assessed as inhibition of virus-induced cytopathicity after 3 days; assay type: functional, organism-based; details: Human alphaherpesvirus 2, strain G, 72 h; in short: as §1
Punta Toro virus = assay: Antiviral activity against Punta Toro virus infected in african green monkey Vero cells assessed as inhibition of virus-induced cytopathicity after 3 days; assay type: functional, organism-based; details: 72 h; in short: as §4
[14] = Selectivity index, ratio of MCC for african green monkey Vero cells to EC50 for Sindbis virus; assay type: toxicity, cell-based; details: read-out: Selectivity Index; in short: as §2
[15] = Selectivity index, ratio of MCC for human HEL cells to EC50 for sVaccinia virus; assay type: toxicity, cell-based; in short: as §2
Vaccinia virus [16] = assay: Antiviral activity against Vaccinia virus Western Reserve; assay type: functional, organism-based; details: Orthopoxvirus vaccinia
[17] = Selectivity index, ratio of MCC for african green monkey Vero cells to EC50 for Coxsackievirus B4; assay type: toxicity, cell-based; details: read-out: Selectivity Index; in short: as §2
Vaccinia virus [18] = assay: Antiviral activity against Vaccinia virus Copenhagen; assay type: functional, organism-based; details: Orthopoxvirus vaccinia
[19] = Selectivity index, ratio of MCC for african green monkey Vero cells to EC50 for Reovirus 1; assay type: toxicity, cell-based; details: read-out: Selectivity Index; in short: as §2
Cowpox virus = assay: Antiviral activity against Cowpox virus Brighton; assay type: functional, organism-based; details: Cowpox virus (Brighton Red)
Vaccinia virus [20] = assay: Antiviral activity against Vaccinia virus Lister; assay type: functional, organism-based
[21] = Selectivity index, ratio of MCC for african green monkey Vero cells to EC50 for Punta Toro virus; assay type: toxicity, cell-based; details: read-out: Selectivity Index; in short: as §2
[22] = Selectivity index, ratio of MCC for human HEL cells to EC50 for sVesicular stomatitis virus; assay type: toxicity, cell-based; details: read-out: Selectivity Index; in short: as §2

Cc1ccc(C2=NN(C(N)=S)C(c3ccc(OCc4ccccc4)cc3)C2)cc1 (stereo not drawn)
EC50 [1]: > 0.8 mg/L | EC50 [2]: > 0.8 mg/L | EC50 (Sindbis virus): > 20 mg/L | EC50 [3]: > 20 mg/L | selectivity ratio [4]: 5 | EC50 [5]: > 20 mg/L | MCC [6]: 100 µg/mL | MCC [7]: 100 µg/mL | MCC [8]: 4 µg/mL | EC50 (Human alphaherpesvirus 1 [9]): > 20 mg/L | EC50 (Human respirovirus 3): > 20 mg/L | EC50 (Coxsackievirus B4 [10]): > 20 mg/L | EC50 (Coxsackievirus B4 [11]): > 0.8 mg/L | EC50 (Vaccinia virus [12]): > 20 mg/L | EC50 (Human alphaherpesvirus 1 [13]): > 20 mg/L | EC50 (Human alphaherpesvirus 2): > 20 mg/L | EC50 (Punta Toro virus): > 20 mg/L

CC(=O)N1N=C(c2ccc(Cl)cc2)CC1c1ccc(OCc2ccccc2)cc1 (stereo not drawn)
EC50 [1]: > 20 mg/L | EC50 [2]: > 20 mg/L | EC50 (Sindbis virus): > 4 mg/L | selectivity ratio [14]: 5 | EC50 [3]: > 4 mg/L | EC50 [5]: > 20 mg/L | selectivity ratio [15]: 3.6 | MCC [6]: 20 µg/mL | Activity (Vaccinia virus [16]): inactive | selectivity ratio [17]: 5 | MCC [7]: 100 µg/mL | Activity (Vaccinia virus [18]): inactive | MCC [8]: ≥ 20 µg/mL | selectivity ratio [19]: 5 | EC50 (Human alphaherpesvirus 1 [9]): > 20 mg/L | EC50 (Human respirovirus 3): > 4 mg/L | EC50 (Coxsackievirus B4 [10]): > 4 mg/L | Activity (Cowpox virus): inactive | EC50 (Coxsackievirus B4 [11]): > 20 mg/L | EC50 (Vaccinia virus [12]): 7 mg/L (≈ 17.3 µM) | EC50 (Human alphaherpesvirus 1 [13]): > 20 mg/L | Activity (Vaccinia virus [20]): inactive | selectivity ratio [21]: 5 | EC50 (Human alphaherpesvirus 2): > 20 mg/L | EC50 (Punta Toro virus): > 4 mg/L

Cc1ccc(C2=NN(C3=NC(=O)CS3)C(c3ccc(OCc4ccccc4)cc3)C2)cc1 (stereo not drawn)
EC50 [1]: > 20 mg/L | EC50 [2]: > 20 mg/L | EC50 (Sindbis virus): > 20 mg/L | EC50 [3]: > 20 mg/L | EC50 [5]: > 4 mg/L | MCC [6]: 100 µg/mL | MCC [7]: 20 µg/mL | MCC [8]: 100 µg/mL | EC50 (Human alphaherpesvirus 1 [9]): > 4 mg/L | EC50 (Human respirovirus 3): > 20 mg/L | EC50 (Coxsackievirus B4 [10]): > 20 mg/L | EC50 (Coxsackievirus B4 [11]): > 20 mg/L | EC50 (Vaccinia virus [12]): > 4 mg/L | selectivity ratio [22]: 5 | EC50 (Human alphaherpesvirus 1 [13]): > 4 mg/L | EC50 (Human alphaherpesvirus 2): > 4 mg/L | EC50 (Punta Toro virus): > 20 mg/L

CC(=O)N1N=C(c2ccc(C)cc2)CC1c1ccc(OCc2ccccc2)cc1 (stereo not drawn)
EC50 [1]: > 4 mg/L | EC50 [2]: > 4 mg/L | EC50 (Sindbis virus): > 4 mg/L | selectivity ratio [14]: 5 | EC50 [3]: > 4 mg/L | selectivity ratio [4]: 5 | EC50 [5]: > 4 mg/L | MCC [6]: 20 µg/mL | selectivity ratio [17]: 5 | MCC [7]: 20 µg/mL | MCC [8]: 20 µg/mL | selectivity ratio [19]: 5 | EC50 (Human alphaherpesvirus 1 [9]): > 4 mg/L | EC50 (Human respirovirus 3): > 4 mg/L | EC50 (Coxsackievirus B4 [10]): > 4 mg/L | EC50 (Coxsackievirus B4 [11]): > 4 mg/L | EC50 (Vaccinia virus [12]): > 4 mg/L | selectivity ratio [22]: 5 | EC50 (Human alphaherpesvirus 1 [13]): > 4 mg/L | selectivity ratio [21]: 5 | EC50 (Human alphaherpesvirus 2): > 4 mg/L | EC50 (Punta Toro virus): > 4 mg/L

Cc1ccc(-c2csc(N3N=C(c4ccc(Br)cc4)CC3c3ccc(OCc4ccccc4)cc3)n2)cc1 (stereo not drawn)
EC50 [1]: > 100 mg/L | EC50 [2]: > 100 mg/L | EC50 (Sindbis virus): > 20 mg/L | EC50 [3]: > 20 mg/L | EC50 [5]: > 20 mg/L | MCC [6]: 100 µg/mL | MCC [7]: 100 µg/mL | MCC [8]: > 100 µg/mL | EC50 (Human alphaherpesvirus 1 [9]): > 20 mg/L | EC50 (Human respirovirus 3): > 20 mg/L | EC50 (Coxsackievirus B4 [10]): > 20 mg/L | EC50 (Coxsackievirus B4 [11]): > 100 mg/L | EC50 (Vaccinia virus [12]): > 20 mg/L | EC50 (Human alphaherpesvirus 1 [13]): > 20 mg/L | EC50 (Human alphaherpesvirus 2): > 20 mg/L | EC50 (Punta Toro virus): > 20 mg/L

O=C1CSC(N2N=C(c3ccccc3)CC2c2ccc(OCc3ccccc3)cc2)=N1 (stereo not drawn)
EC50 [1]: > 20 mg/L | EC50 [2]: > 20 mg/L | EC50 (Sindbis virus): > 20 mg/L | EC50 [3]: > 20 mg/L | EC50 [5]: > 20 mg/L | MCC [6]: 100 µg/mL | MCC [7]: 100 µg/mL | MCC [8]: 100 µg/mL | EC50 (Human alphaherpesvirus 1 [9]): > 20 mg/L | EC50 (Human respirovirus 3): > 20 mg/L | EC50 (Coxsackievirus B4 [10]): > 20 mg/L | EC50 (Coxsackievirus B4 [11]): > 20 mg/L | EC50 (Vaccinia virus [12]): > 20 mg/L | EC50 (Human alphaherpesvirus 1 [13]): > 20 mg/L | EC50 (Human alphaherpesvirus 2): > 20 mg/L | EC50 (Punta Toro virus): > 20 mg/L

— ChEMBL document CHEMBL1153616, “Synthesis and antiviral activity of new pyrazole and thiazole derivatives” (Eur J Med Chem, 2009)
